ChEMBL document CHEMBL3352795, “Discovery of novel 1,5-benzodiazepine-2,4-dione derivatives as potential anticancer agents” (Bioorg Med Chem Lett, 2014)
Converted amounts (≈) assume the structure as drawn.

How the values were obtained:
Assay type in all cases: functional, cell-based
A549 = experiment: Anticancer activity against human A549 cells assessed as growth inhibition after 48 hrs by MTT assay; details: A549, 48 h
In short: (§1)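 Standard MTT assay on cells incubated with compound for 48 h, with 5-fluorouracil as the positive control. Results are reported as IC50.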

MCF7 = experiment: Anticancer activity against human MCF7 cells assessed as growth inhibition after 48 hrs by MTT assay; details: MCF7, 48 h; in short: as §1
[1] = Anticancer activity against human HCT116 cells assessed as growth inhibition after 48 hrs by MTT assay; details: HCT-116, 48 h; in short: as §1
HeLa = experiment: Anticancer activity against human HeLa cells assessed as growth inhibition after 48 hrs by MTT assay; in short: as §1
[2] = Anticancer activity against mouse LL/2 cells assessed as growth inhibition after 48 hrs by MTT assay; details: Lewis lung carcinoma; in short: as §1

Which IC50 (A549) does the source give for `CC(C)NC(=O)c1cccc2c1NC(=O)C(C(C)(C)C(=O)NCc1ccccc1)C(=O)N2` (centres undefined) here?
Its IC50 is over 100 µg/mL.

For `CC(C)(C)NC(=O)c1cccc2c1NC(=O)C(C(C)(C)C(=O)NCc1ccccc1)C(=O)N2` (centres undefined), which IC50 (A549) is on record?
Its IC50 is over 100 µg/mL.

For `CC(C)(C(=O)NCc1ccccc1)C1C(=O)Nc2cccc(C(=O)NC3CC3)c2NC1=O` (centres undefined), which IC50 (A549) is on record?
The IC50 was over 100 µg/mL.

Which IC50 (A549) does the source give for `CC(C)(C(=O)NCc1ccccc1)C1C(=O)Nc2cccc(C(=O)NCc3ccccc3)c2NC1=O` (centres undefined) here?
The IC50 was 45.3 µg/mL (≈ 93.5 µM).

What about the IC50 (MCF7) of the same compound?
The IC50 was 91.2 µg/mL (≈ 188 µM).

What about the IC50 [1] of the same compound?
The IC50 was 85 µg/mL (≈ 175 µM).

What about the IC50 (HeLa) of the same compound?
Its IC50 is 42 µg/mL (≈ 86.7 µM).

What about the IC50 [2] of the same compound?
Its IC50 is 48.5 µg/mL (≈ 100 µM).

Which IC50 (A549) does the source give for `CC(C)(C(=O)NCc1ccccc1)C1C(=O)Nc2cccc(C(=O)NCc3cccc(C(F)(F)F)c3)c2NC1=O` (centres undefined) here?
The IC50 was 80.5 µg/mL (≈ 146 µM).

And the IC50 (MCF7)?
The IC50 was 36.1 µg/mL (≈ 65.3 µM).

What about the IC50 [1] of the same compound?
The IC50 was 46.1 µg/mL (≈ 83.4 µM).

What about the IC50 (HeLa) of the same compound?
Its IC50 is 8.1 µg/mL (≈ 14.7 µM).

And the IC50 [2]?
The IC50 was 30.5 µg/mL (≈ 55.2 µM).

Which IC50 (A549) does the source give for `Cc1ccc(CNC(=O)c2cccc3c2NC(=O)C(C(C)(C)C(=O)NCc2ccccc2)C(=O)N3)cc1Cl` (centres undefined) here?
The IC50 was 59.4 µg/mL (≈ 111 µM).

And the IC50 (MCF7)?
Its IC50 is 87 µg/mL (≈ 163 µM).

And the IC50 [1]?
The IC50 was over 100 µg/mL.

What about the IC50 (HeLa) of the same compound?
The IC50 was 16.7 µg/mL (≈ 31.3 µM).

What about the IC50 [2] of the same compound?
Its IC50 is 58.3 µg/mL (≈ 109 µM).

Which IC50 (A549) does the source give for `CC(C)(C(=O)NCc1ccccc1)C1C(=O)Nc2cccc(C(=O)NCc3ccc(F)c(Cl)c3)c2NC1=O` (centres undefined) here?
The IC50 was 68.1 µg/mL (≈ 127 µM).

What about the IC50 (MCF7) of the same compound?
Its IC50 is 68.2 µg/mL (≈ 127 µM).

And the IC50 [1]?
The IC50 was 49.9 µg/mL (≈ 92.9 µM).

What about the IC50 (HeLa) of the same compound?
The IC50 was 21.1 µg/mL (≈ 39.3 µM).

And the IC50 [2]?
The IC50 was 66.8 µg/mL (≈ 124 µM).

With `Cc1ccc(CNC(=O)c2cccc3c2NC(=O)C(C(C)(C)C(=O)NCc2ccccc2)C(=O)N3)cc1` (centres undefined) as the compound, how does the IC50 (A549) read?
The IC50 was over 100 µg/mL.

For `CC(C)(C(=O)NCc1ccccc1)C1C(=O)Nc2cccc(C(=O)NCc3cc(F)ccc3F)c2NC1=O` (centres undefined), which IC50 (A549) is on record?
Its IC50 is 43.1 µg/mL (≈ 82.8 µM).

What about the IC50 (MCF7) of the same compound?
The IC50 was 74.8 µg/mL (≈ 144 µM).

What about the IC50 [1] of the same compound?
Its IC50 is 80.1 µg/mL (≈ 154 µM).

And the IC50 (HeLa)?
The IC50 was 25.1 µg/mL (≈ 48.2 µM).

What about the IC50 [2] of the same compound?
Its IC50 is 40.2 µg/mL (≈ 77.2 µM).

Which IC50 (A549) does the source give for `CC(C)(C(=O)NCc1ccccc1)C1C(=O)Nc2cccc(C(=O)NCc3c(F)ccc(F)c3F)c2NC1=O` (centres undefined) here?
The IC50 was 97.7 µg/mL (≈ 181 µM).

With `CC(C)(C(=O)NCc1ccccc1)C1C(=O)Nc2cccc(C(=O)NCc3ccccn3)c2NC1=O` (centres undefined) as the compound, how does the IC50 (A549) read?
Its IC50 is over 100 µg/mL.

For `CC(C)(C(=O)NCc1ccccc1)C1C(=O)Nc2cccc(C(=O)Nc3ccccc3)c2NC1=O` (centres undefined), which IC50 (A549) is on record?
The IC50 was 85.3 µg/mL (≈ 181 µM).

And the IC50 (MCF7)?
Its IC50 is 21.3 µg/mL (≈ 45.3 µM).

What about the IC50 [1] of the same compound?
The IC50 was 26.6 µg/mL (≈ 56.5 µM).

What about the IC50 (HeLa) of the same compound?
The IC50 was 41.9 µg/mL (≈ 89 µM).

What about the IC50 [2] of the same compound?
The IC50 was 29.3 µg/mL (≈ 62.3 µM).

With `CC(C)(C(=O)NCc1ccccc1)C1C(=O)Nc2cccc(C(=O)Nc3cccc(C(F)(F)F)c3)c2NC1=O` (centres undefined) as the compound, how does the IC50 (A549) read?
Its IC50 is 27.8 µg/mL (≈ 51.6 µM).

What about the IC50 (MCF7) of the same compound?
The IC50 was 10 µg/mL (≈ 18.6 µM).

What about the IC50 [1] of the same compound?
Its IC50 is 20.5 µg/mL (≈ 38.1 µM).

And the IC50 (HeLa)?
Its IC50 is 42 µg/mL (≈ 78 µM).

What about the IC50 [2] of the same compound?
Its IC50 is 17.6 µg/mL (≈ 32.7 µM).

With `CC(C)(C(=O)NCc1ccccc1)C1C(=O)Nc2cccc(C(=O)Nc3cccc(Cl)c3)c2NC1=O` (centres undefined) as the compound, how does the IC50 (A549) read?
Its IC50 is 56.2 µg/mL (≈ 111 µM).

What about the IC50 (MCF7) of the same compound?
The IC50 was 11.2 µg/mL (≈ 22.2 µM).

What about the IC50 [1] of the same compound?
The IC50 was 17.3 µg/mL (≈ 34.3 µM).

And the IC50 (HeLa)?
Its IC50 is 24 µg/mL (≈ 47.5 µM).

And the IC50 [2]?
The IC50 was 17.1 µg/mL (≈ 33.9 µM).

Which IC50 (A549) does the source give for `CC(C)(C(=O)NCc1ccccc1)C1C(=O)Nc2cccc(C(=O)Nc3ccccc3F)c2NC1=O` (centres undefined) here?
The IC50 was 96.1 µg/mL (≈ 197 µM).

Which IC50 (A549) does the source give for `CC(C)(C(=O)NCc1ccccc1)C1C(=O)Nc2cccc(C(=O)Nc3ccc(C(F)(F)F)cc3)c2NC1=O` (centres undefined) here?
Its IC50 is over 100 µg/mL.

What does the source list for `CC(C)(C(=O)NCc1ccccc1)C1C(=O)Nc2cccc(C(=O)Nc3cccc(F)c3F)c2NC1=O` (centres undefined)?
IC50 (A549): 80.4 µg/mL (≈ 159 µM); IC50 (MCF7): 21 µg/mL (≈ 41.5 µM); IC50 [1]: 25 µg/mL (≈ 49.4 µM); IC50 (HeLa): 37.8 µg/mL (≈ 74.6 µM); IC50 [2]: 32.9 µg/mL (≈ 65 µM)

For `CC(C)(C(=O)NCc1ccccc1)C1C(=O)Nc2cccc(C(=O)Nc3ccc(F)cc3F)c2NC1=O` (centres undefined), which IC50 (A549) is on record?
The IC50 was over 100 µg/mL.

Which IC50 (A549) does the source give for `CC(C)(C(=O)NCc1ccccc1)C1C(=O)Nc2cccc(C(=O)Nc3cc(Cl)ccc3F)c2NC1=O` (centres undefined) here?
The IC50 was 63.3 µg/mL (≈ 121 µM).

And the IC50 (MCF7)?
The IC50 was 20.4 µg/mL (≈ 39 µM).

What about the IC50 [1] of the same compound?
Its IC50 is 21.3 µg/mL (≈ 40.7 µM).

And the IC50 (HeLa)?
The IC50 was 35.4 µg/mL (≈ 67.7 µM).

And the IC50 [2]?
The IC50 was 19.3 µg/mL (≈ 36.9 µM).

For `CC(C)(C(=O)NCc1ccccc1)C1C(=O)Nc2cccc(C(=O)Nc3ccc(F)c(F)c3F)c2NC1=O` (centres undefined), which IC50 (A549) is on record?
The IC50 was over 100 µg/mL.

Which IC50 (MCF7) does the source give for `O=c1[nH]cc(F)c(=O)[nH]1` [FLUOROURACIL] here?
The IC50 was 12.1 µg/mL (≈ 93 µM).

And the IC50 [1]?
The IC50 was 4.8 µg/mL (≈ 36.9 µM).

What about the IC50 (HeLa) of the same compound?
Its IC50 is 5.7 µg/mL (≈ 43.8 µM).

And the IC50 [2]?
Its IC50 is 2.9 µg/mL (≈ 22.3 µM).
